# Out of some 240,000 compounds screened, about 950 (0.4%) were called active.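 How the source made its calls: active means lipid droplet intensity inhibited by at least 50%, with more than 500 cells counted; inconclusive means wells with under 300 cells, treated as cytotoxic; inactive means the rest.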 Shown is part of a subset that was picked to be rich in actives.
# Experiment: oleate-induced lipid droplet accumulation in AML12 cells – imaging, high-throughput imaging, BODIPY stain, primary screen (AID 1656);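 on cell count: cells counted across two imaged fields per well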
# Details: AML12 mouse hepatocytes, oleate lipid droplets, at 6.5 µM; cell count: measured here: cell count, cytotoxicity flag; inhibition: stronger effect = higher value
# In short: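 Test system: AML12 hepatocytes (mouse); reagent: oleate loading, 100 µM; dosing: one dose, 6.5 µM compound; incubation: overnight exposure; signal: fluorescence imaging, 20x objective, two fields per well; read-out basis: % inhibition of corrected integrated BODIPY droplet signal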
Structure (SMILES),cell count [cells],inhibition
N#C/C(=C\c1ccccc1C(F)(F)F)C(=O)Nc1ccccc1F,614,1.8% (inactive)
CC(C)CCn1c(=O)c2c(nc3n2CCCN3Cc2ccccc2)n(C)c1=O,827,-12.4% (inactive)
COc1ccc(/C=N/N=C2/C(=O)Nc3ccccc32)cc1O,676,9.7% (inactive)
CCc1cccc(NC(=O)CCCN2C(=O)C(c3ccccc3)Oc3cccnc32)c1 (stereo not given),663,-3.4% (inactive)
Cc1c(C(=O)NCC(c2ccco2)N2CCCC2)oc2ccc(Cl)cc12 (stereo not given),736,2.8% (inactive)
CN1CCN(CCNC(=O)Nc2ccccc2[N+](=O)[O-])CC1,440,10.2% (inactive)
CCOc1ccc(NC(=O)CCCCCN2C(=O)[C@@H]3Cc4ccccc4CN3C2=O)cc1,676,11.7% (inactive)
CSc1ccccc1C(=O)NCc1ccccc1,673,4% (inactive)
CC1CCN(C(=S)NC(=O)c2ccccc2Br)CC1,661,-5.4% (inactive)
COc1cc2ccccc2cc1C(=O)Nc1ccc(N2CCOCC2)cc1,835,-4.2% (inactive)
COc1ccc(NC(=O)NCCN2CCN(c3ccc(C)cc3)CC2)c(Cl)c1,800,-0.4% (inactive)
Cn1c(=O)[nH]c(=O)c2c1nc(N1CCN(C(c3ccccc3)c3ccccc3)CC1)n2CCO,768,60.3% (active)
Cc1ccc(-c2csc(NC(=O)Cc3cccs3)n2)cc1C,732,12.4% (inactive)
CCc1ccc2nc(N(CCCN(C)C)C(=O)c3ccc4c(c3)OCCO4)sc2c1,802,0% (inactive)
Cc1cc(C(=O)NC2CCCc3c2cnn3-c2cccc(C)c2C)c(C)o1 (stereo not given),865,59.9% (active)
CCC(C(=O)NC1CCCCC1)N(C(=O)c1snc(C(N)=O)c1N)c1ccc(OC)cc1OC (stereo not given),820,-0.1% (inactive)
COc1cccc(N2CCN(c3ccc4nnc(CCC(=O)N5CCN(C)CC5)n4n3)CC2)c1,633,-28.1% (inactive)
CC1CCN(CCCn2c(SCC(=O)NC3CCCC3)nc3ccccc3c2=O)CC1,704,-17.3% (inactive)
COc1ccc(-c2csc(-c3cccs3)n2)cc1OC,713,8.5% (inactive)
CCN(CCCNC(=O)CSc1cc(=O)n(C)c2cc(Cl)ccc12)Cc1ccccc1,704,18.8% (inactive)
O=C(NCCCN1CCOCC1)c1cc(-c2ccccc2F)no1,726,6.3% (inactive)
CN(C)c1ccc(Nc2c3c4c(cccc4n(C)c2=O)C(=O)c2ccccc2-3)cc1,681,75.9% (active)
CC1CCN(CCCNC(=O)CN2C(=O)CSc3ccc(S(=O)(=O)N4CCCCC4)cc32)CC1,719,8% (inactive)
C=C(C)Cn1c(N2CCCC2)nc2c1c(=O)[nH]c(=O)n2C,632,-2.2% (inactive)
CCCCN(CCCC)CCCNC(=O)CN1C(=O)COc2ccc(S(=O)(=O)N3CCC(C)CC3)cc21,789,10.1% (inactive)

Structure (SMILES),cell count [cells],inhibition
COc1ccc(-c2c(C#Cc3ccccc3)c3ccccc3n2C)cc1,742,-11.3% (inactive)
CCC(C)[C@H](NC(=O)N1CCn2c1nc1ccccc12)C(=O)NCc1ccc(OC)cc1 (stereo not given in full),712,28% (inactive)
CS(=O)(=O)N(CC(=O)N1CCOCC1)c1cccc(Cl)c1Cl,792,-9.9% (inactive)
CC(Cc1cccs1)N(Cc1ccc(Cl)cc1)C(=O)c1ccncc1 (stereo not given),838,-16% (inactive)
Cc1ccc(Nc2cc(C)nc3c(C)ccc([N+](=O)[O-])c23)cc1,674,57.6% (active)
Cc1ccc(NC(=O)c2cc(-c3ccccc3O)n[nH]2)cc1C,660,31.5% (inactive)
CC(C)c1ccc2oc(=O)cc(CN3CCN(Cc4ccccc4)CC3)c2c1,850,-0.8% (inactive)
CN(CC1CCCO1)S(=O)(=O)c1ccc(C(=O)Nc2ccc([N+](=O)[O-])cc2)cc1 (stereo not given),854,0.6% (inactive)
COc1ccccc1NC(=O)CCCc1c[nH]c2ccccc12,740,-19.1% (inactive)
C(=N/Nc1cc(N2CCOCC2)nc(N2CCOCC2)n1)/c1ccccc1,583,120% (active)
O=C(Nc1ccccc1C(=O)Nc1ccncc1)c1ccc([N+](=O)[O-])cc1,805,10.9% (inactive)
CCn1c(SCc2cccc(C(=O)O)c2)nnc1-c1ccc(Cl)cc1,802,11.8% (inactive)
O=S(=O)(c1ccc(Cl)cc1)c1nc(-c2ccco2)oc1N1CCCCC1,633,-18% (inactive)
Cc1ccc2cc(C)c(N3CCN(c4ccc(F)cc4)CC3)nc2c1,820,15% (inactive)
CC(C)c1ccc(N(C(=O)c2ccco2)C(C(=O)NC2CCCC2)c2cccnc2)cc1 (stereo not given),761,-17.7% (inactive)
CC(=O)N1c2ccc(S(=O)(=O)N3CCC(C(=O)N4CCN(c5ccccc5)CC4)CC3)cc2CC1C (stereo not given),669,-1.7% (inactive)
O=C(NC(=S)Nc1ccccc1N1CCCCC1)c1ccc(F)cc1,720,8.8% (inactive)
O=C1/C(=C/c2ccc(F)cc2)SC(=S)N1CCCC(=O)N1CCCCC1CCO (stereo not given),789,-7.9% (inactive)
CN(C(=O)c1cc2c(=O)n3ccccc3nc2s1)C1CCCCC1,654,-14.1% (inactive)
O=[N+]([O-])c1ccccc1N/N=C1\CCc2ccccc21,658,60.3% (active)
COc1cc(/C=N/NC(=O)c2ccoc2C)ccc1OCCN1CCCCC1,729,4.7% (inactive)
CC1CCCN(CCCNC(=O)CN2C(=O)COc3ccc(S(=O)(=O)N4CCOCC4)cc32)C1 (stereo not given),780,-12.4% (inactive)
CCCN1CCn2c3c(c4cc(Br)ccc42)CCCC31 (stereo not given),795,-5.9% (inactive)
CCOc1ccc(CCNC(=O)CCc2nnc3ccc(N4CCCC4)nn23)cc1OCC,752,69.5% (active)
O=C(C1CCCN(S(=O)(=O)c2ccc([N+](=O)[O-])cc2)C1)N1CCCCC1 (stereo not given),814,0.4% (inactive)

# From PubChem BioAssay AID1656 (Sanford-Burnham Center for Chemical Genomics, 2009)
